What was measured:
Interstitial collagenase [1] = molecular target: T1, Interstitial collagenase (Homo sapiens, UniProt P03956); experiment: Inhibition of Matrix Metalloprotease-1
T1 sequence (P03956 whole entry): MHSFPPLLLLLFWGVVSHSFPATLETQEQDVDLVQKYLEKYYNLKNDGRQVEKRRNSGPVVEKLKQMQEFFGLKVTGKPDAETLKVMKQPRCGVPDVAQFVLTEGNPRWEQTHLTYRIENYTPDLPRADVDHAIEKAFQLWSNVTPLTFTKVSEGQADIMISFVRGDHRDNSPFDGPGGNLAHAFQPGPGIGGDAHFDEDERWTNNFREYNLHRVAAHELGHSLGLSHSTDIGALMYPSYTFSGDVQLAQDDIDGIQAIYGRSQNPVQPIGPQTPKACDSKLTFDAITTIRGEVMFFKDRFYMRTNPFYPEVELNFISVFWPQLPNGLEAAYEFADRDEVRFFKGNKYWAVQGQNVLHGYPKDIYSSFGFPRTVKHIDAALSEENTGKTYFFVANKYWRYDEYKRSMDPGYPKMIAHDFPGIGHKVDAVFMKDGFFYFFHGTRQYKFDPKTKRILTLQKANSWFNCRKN
Summary of the method: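 Recombinant C-terminally truncated human collagenase-1 at 10 nM final, in 20 mM Hepes, 5 mM CaCl₂, 0.02% Brij35, 0.5 mM cysteine at room temperature. Inhibitor was added in degassed methanol (2% final), then 3 min later 10 μM Mca-Pro-Leu-Gly-Leu-Dpa-Ala-Arg-NH₂. Fluorescence (ex 330/em 430 nm) was read each minute for 30 min; IC50 was fitted as v_i = v_0/(1+[I]/IC50).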

[2] = molecular target: T2, Matrix metalloproteinase-9 (Homo sapiens, UniProt P14780); experiment: Inhibition of Matrix Metalloprotease-9
T2 sequence (P14780 whole entry, the tested form may be a part): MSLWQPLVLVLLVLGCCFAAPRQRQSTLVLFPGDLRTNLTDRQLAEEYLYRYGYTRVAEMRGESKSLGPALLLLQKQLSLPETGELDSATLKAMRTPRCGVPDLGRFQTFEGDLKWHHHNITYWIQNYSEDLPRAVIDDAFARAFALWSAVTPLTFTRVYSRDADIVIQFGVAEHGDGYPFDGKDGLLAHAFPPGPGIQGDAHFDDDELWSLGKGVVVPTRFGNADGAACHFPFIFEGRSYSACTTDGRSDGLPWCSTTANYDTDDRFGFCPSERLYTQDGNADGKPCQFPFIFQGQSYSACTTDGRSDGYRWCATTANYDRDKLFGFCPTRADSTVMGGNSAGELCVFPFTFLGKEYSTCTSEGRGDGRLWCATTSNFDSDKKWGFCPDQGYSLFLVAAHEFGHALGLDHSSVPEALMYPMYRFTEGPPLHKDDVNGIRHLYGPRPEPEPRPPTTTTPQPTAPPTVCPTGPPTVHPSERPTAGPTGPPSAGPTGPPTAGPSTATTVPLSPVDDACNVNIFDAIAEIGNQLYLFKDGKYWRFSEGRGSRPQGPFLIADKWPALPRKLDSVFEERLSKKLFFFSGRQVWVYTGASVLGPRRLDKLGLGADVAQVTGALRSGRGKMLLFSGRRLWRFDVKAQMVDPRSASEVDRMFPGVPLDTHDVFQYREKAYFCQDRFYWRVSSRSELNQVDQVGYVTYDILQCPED
Summary of the method: (§1)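 Gelatinase-B, a recombinant C-terminally truncated form expressed in Pichia pastoris, used at 2 nM final. Buffer was 20 mM Hepes, 5 mM CaCl₂, 0.02% Brij35, 0.5 mM cysteine, at room temperature. Inhibitor in degassed methanol (2% final) was added 3 min before 10 μM Mca-Pro-Leu-Gly-Leu-Dpa-Ala-Arg-NH₂. Fluorescence at 330/430 nm was logged per minute for 30 min; IC50 was fitted to v_i = v_0/(1+[I]/IC50).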

Stromelysin-1 [3] = molecular target: T3, Stromelysin-1 (Homo sapiens, UniProt P08254); experiment: Inhibition of Matrix Metalloprotease-3
T3 sequence (P08254 whole entry, the tested form may be a part): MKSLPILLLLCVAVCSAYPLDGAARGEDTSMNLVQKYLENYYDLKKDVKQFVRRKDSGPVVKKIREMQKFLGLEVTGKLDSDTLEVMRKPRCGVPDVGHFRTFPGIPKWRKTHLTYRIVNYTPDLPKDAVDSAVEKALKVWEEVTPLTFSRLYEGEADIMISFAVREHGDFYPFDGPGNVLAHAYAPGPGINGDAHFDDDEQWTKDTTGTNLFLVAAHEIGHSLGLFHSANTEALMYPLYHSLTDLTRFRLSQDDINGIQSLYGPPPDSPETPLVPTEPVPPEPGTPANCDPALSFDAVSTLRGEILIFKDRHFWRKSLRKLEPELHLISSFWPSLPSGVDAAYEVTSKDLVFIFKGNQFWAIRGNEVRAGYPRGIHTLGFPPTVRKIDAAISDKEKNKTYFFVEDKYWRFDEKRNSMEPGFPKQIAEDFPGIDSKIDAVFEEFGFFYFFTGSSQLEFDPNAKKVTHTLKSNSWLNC
Summary of the method: (§2)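 Stromelysin-1, recombinant human C-terminally truncated form, used at 10 nM final. Conditions: room temperature; Hepes 20 mM, CaCl₂ 5 mM, Brij35 0.02%, cysteine 0.5 mM; inhibitor in degassed methanol (2% final) preincubated 3 min. Reaction started with quenched-fluorescence substrate Mca-PLGL-Dpa-AR-NH₂ (10 μM final), read at ex 330/em 430 nm every minute for 30 min. IC50 came from rate fit v_i = v_0/(1+[I]/IC50).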

Interstitial collagenase [4] = molecular target: T1, Interstitial collagenase; experiment: Inhibition of collagenase-1 (Matrix metalloprotease-1)
Matrilysin = molecular target: T4, Matrilysin (Homo sapiens, UniProt P09237); experiment: Inhibition of matrilysin (Matrix metalloprotease-7)
T4 sequence (P09237 whole entry): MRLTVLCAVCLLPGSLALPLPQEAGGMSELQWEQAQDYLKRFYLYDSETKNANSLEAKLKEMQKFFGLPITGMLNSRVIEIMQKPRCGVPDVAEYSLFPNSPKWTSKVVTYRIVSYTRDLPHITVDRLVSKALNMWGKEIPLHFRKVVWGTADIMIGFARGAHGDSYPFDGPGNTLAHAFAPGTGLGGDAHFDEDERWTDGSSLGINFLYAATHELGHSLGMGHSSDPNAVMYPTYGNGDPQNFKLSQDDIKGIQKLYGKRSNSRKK
Summary of the method: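 Matrilysin (recombinant C-terminally truncated human) at 0.5 nM final, room temperature, in buffer of 20 mM Hepes, 5 mM CaCl₂, 0.02% Brij35, 0.5 mM cysteine. Inhibitor was added from degassed methanol (2% final) with 3 min preincubation, then 10 μM quenched-fluorescence Mca-PLGL-Dpa-AR-NH₂ substrate. Fluorescence (ex 330/em 430 nm) was read once a minute for 30 min; IC50 came from v_i = v_0/(1+[I]/IC50).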

Stromelysin-1 [5] = molecular target: T3, Stromelysin-1; experiment: Inhibition of stromelysin (Matrix metalloprotease-3); summary of the method: as §2
[6] = molecular target: T2, Matrix metalloproteinase-9; experiment: Inhibition of gelatinase-B (Matrix metalloprotease-9); set-up: species or system Komagataella pastoris; summary of the method: as §1
Stromelysin-1 [7] = molecular target: T3, Stromelysin-1; experiment: Inhibition of stromelysin-1; summary of the method: as §2

IC50 (Interstitial collagenase [1])	IC50 [2]	IC50 (Stromelysin-1 [3])	IC50 (Interstitial collagenase [4])	IC50 (Matrilysin)	IC50 (Stromelysin-1 [5])	IC50 [6]	IC50 (Stromelysin-1 [7])	SMILES
220 nM	370 nM	3400 nM	–	–	–	–	–	CCCC[C@H]1C(=O)N[C@@H](CS)C(=O)N1CC1CCCCC1
47 nM	121 nM	2910 nM	47 nM	590 nM	2300 nM	113 nM	–	O=C1N[C@@H](CS)C(=O)N(CC2CCCCC2)[C@H]1CC1CCCCC1
–	–	–	2600 nM	> 40000 nM	> 40000 nM	7000 nM	–	O=C1N[C@H](CS)C(=O)N(CC2CCCCC2)[C@H]1CC1CCCCC1
–	–	–	14000 nM	> 40000 nM	–	> 40000 nM	> 40000 nM	O=C1N[C@H](CS)C(=O)N(CC2CCCCC2)[C@@H]1CC1CCCCC1
–	–	–	–	4800 nM	–	12000 nM	> 40000 nM	O=C1N[C@@H](CS)C(=O)N(CC2CCCCC2)[C@@H]1CC1CCCCC1

Second part, the compound before the results:

SMILES	IC50 (Interstitial collagenase [1])	IC50 [2]	IC50 (Stromelysin-1 [3])	IC50 (Interstitial collagenase [4])	IC50 (Matrilysin)	IC50 (Stromelysin-1 [5])	IC50 [6]	IC50 (Stromelysin-1 [7])
COc1ccc(CN2C(=O)[C@H](CS)NC(=O)[C@@H]2CC2CCCCC2)cc1	30 nM	79 nM	3800 nM	–	–	–	–	–
COc1ccc(CN2C(=O)[C@H](CS)NC(=O)[C@@H]2Cc2ccccc2)cc1	64 nM	2360 nM	4040 nM	–	–	–	–	–
CCCCCCCCN1C(=O)[C@H](Cc2cccnc2)NC(=O)[C@H]1CS	–	–	–	10000 nM	–	–	–	–
CCCCCCN1C(=O)[C@H](Cc2cccnc2)NC(=O)[C@H]1CS	–	–	–	2000 nM	–	–	–	–
CCCCN1C(=O)[C@H](CS)NC(=O)[C@@H]1Cc1ccccc1	319 nM	2360 nM	19000 nM	–	–	–	–	–
O=C1N[C@@H](CS)C(=O)N(Cc2ccc3ccccc3n2)[C@H]1CC1CCCCC1	35 nM	87 nM	2400 nM	–	–	–	–	–
